Converted amounts (≈) assume the structure as drawn. The source made the active and inactive calls. The rule behind the calls is not given here.
Tests used:
Candida albicans [1] = assay: Antifungal activity against Candida albicans SC5314 after 24 hrs by spectrophotometric analysis; type: functional; settings: SC5314, 24 h
Summary of the method: (§1)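 Broth microdilution in RPMI 1640, inoculum 5×10^3 CFU/mL, compounds from 6.4 mg/mL DMSO stocks, 35 ℃ for 24 h. Growth read as OD600; MIC80 taken as lowest concentration giving 80% growth inhibition. Triplicate.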

Candida parapsilosis = assay: Antifungal activity against Candida parapsilosis 22019 after 24 hrs by spectrophotometric analysis; type: functional; settings: Lodderomyces parapsilosis, 22019, 24 h; summary of the method: as §1
Nakaseomyces glabratus = assay: Antifungal activity against Candida glabrata 537 after 24 hrs by spectrophotometric analysis; type: functional; settings: Nakaseomyces glabratus, 537, 24 h; summary of the method: as §1
Cryptococcus neoformans = assay: Antifungal activity against Cryptococcus neoformans 32609 after 24 hrs by spectrophotometric analysis; type: functional; settings: Cryptococcus neoformans, 32609, 24 h; summary of the method: as §1
Aspergillus fumigatus = assay: Antifungal activity against Aspergillus fumigatus 07544 after 24 hrs by spectrophotometric analysis; type: functional; settings: Aspergillus fumigatus, 07544, 24 h; summary of the method: as §1
Trichophyton rubrum = assay: Antifungal activity against Trichophyton rubrum Cmccftla after 24 hrs by spectrophotometric analysis; type: functional; summary of the method: as §1
Nannizzia gypsea = assay: Antifungal activity against Microsporum gypseum Cmccfmza after 24 hrs by spectrophotometric analysis; type: functional; summary of the method: as §1
Candida albicans [2] = assay: Antifungal activity against Candida albicans SC5314 after 48 hrs by spectrophotometric analysis; type: functional; settings: SC5314, 48 h
Candida albicans [3] = assay: Antibiofilm activity against Candida albicans SC5314 assessed inhibition of yeast-to-hypha morphological transition at 0.5 ug/ml after 3 hrs; type: functional, organism-based
Summary of the method: (§2)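 Yeast-to-hypha transition in YPD with 10% (v/v) FBS across compound concentrations; cell morphology photographed after 3 h at 37°C.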

Candida albicans [4] = assay: Antibiofilm activity against Candida albicans SC5314 assessed inhibition of yeast-to-hypha morphological transition at 0.2 to 2 ug/ml after 3 hrs; type: functional, organism-based; summary of the method: as §2
Candida albicans [5] = assay: Antifungal activity against fluconazole-resistant Candida albicans clinical isolate 032 after 24 hrs by spectrophotometric analysis; type: functional; settings: isolate 032, 24 h
Summary of the method: (§3)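 Broth microdilution (MIC80) against fluconazole-resistant clinical C. albicans isolates from a Shanghai hospital. Strains were grown in YPD at 30 ℃. Compounds came from 6.4 mg/mL DMSO stocks and were tested over a concentration series on 5×10^3 CFU/mL inoculum in RPMI 1640 at 35 ℃ for 24 h. OD600 was read; MIC80 is the lowest concentration giving 80% growth inhibition. Done in triplicate.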

Candida albicans [6] = assay: Antifungal activity against fluconazole-resistant Candida albicans clinical isolate 1010 after 24 hrs by spectrophotometric analysis; type: functional; settings: isolate 1010, 24 h; summary of the method: as §3
Candida albicans [7] = assay: Antifungal activity against fluconazole-resistant Candida albicans isolate J38 clinical isolate after 24 hrs by spectrophotometric analysis; type: functional; settings: isolate J38, 24 h; summary of the method: as §3
Candida albicans [8] = assay: Antifungal activity against fluconazole-resistant Candida albicans isolate Chang7 clinical isolate after 24 hrs by spectrophotometric analysis; type: functional; settings: isolate Chang7, 24 h; summary of the method: as §3
Candida albicans [9] = assay: Antifungal activity against fluconazole-resistant Candida albicans clinical isolate 103 after 24 hrs by spectrophotometric analysis; type: functional; settings: isolate 103, 24 h; summary of the method: as §3
Candida albicans [10] = assay: Antifungal activity against Candida albicans infected in Sprague-Dawley rat vaginal infection model assessed as reduction in vaginal fungal burden at 1 mg/kg, administered intravaginally on day 1 to day 3 post fungal inoculation measured on day 4; type: functional, organism-based
Summary of the method: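 Ovariectomized rats inoculated intravaginally with 0.1 mL of 1×10^7 CFU/mL C. albicans on days 10, 11 and 12 after surgery. Compound in saline with 1% DMSO (2, 4, 8 mg/mL) given intravaginally on days 1–3 post-inoculation. On day 4, 100 µL vaginal fluid plated on chloramphenicol SDA agar for CFU counts.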

Candida albicans [11] = assay: Antibiofilm activity against Candida albicans assessed inhibition of biofilm formation at 1024 ug/ml; type: functional

| SMILES | MIC80 (Candida albicans [1]) [µg/mL] | MIC80 (Candida parapsilosis) [µg/mL] | MIC80 (Nakaseomyces glabratus) [µg/mL] | MIC80 (Cryptococcus neoformans) [µg/mL] | MIC80 (Aspergillus fumigatus) [µg/mL] | MIC80 (Trichophyton rubrum) [µg/mL] | MIC80 (Nannizzia gypsea) [µg/mL] | MIC80 (Candida albicans [2]) [µg/mL] | Activity (Candida albicans [3]) | inhibition (Candida albicans [4]) | MIC80 (Candida albicans [5]) [µg/mL] | MIC80 (Candida albicans [6]) [µg/mL] | MIC80 (Candida albicans [7]) [µg/mL] | MIC80 (Candida albicans [8]) [µg/mL] | MIC80 (Candida albicans [9]) [µg/mL] | Activity (Candida albicans [10]) | inhibition at 1024 µg/mL (Candida albicans [11]) [%] |
| --- | --- | --- | --- | --- | --- | --- | --- | --- | --- | --- | --- | --- | --- | --- | --- | --- | --- |
| Cc1cnc2c(c1)C(=O)c1sc([N+](=O)[O-])cc1C2=O | 0.5 (≈ 1.82 µM) | 1 (≈ 3.65 µM) | 1 (≈ 3.65 µM) | 0.5 (≈ 1.82 µM) | 2 (≈ 7.29 µM) | 1 (≈ 3.65 µM) | 0.5 (≈ 1.82 µM) | 0.5 (≈ 1.82 µM) | Active | inactive |  |  |  |  |  |  |  |
| OC(Cn1cncn1)(Cn1cncn1)c1ccc(F)cc1F [FLUCONAZOLE] | 0.25 (≈ 0.816 µM) | 2 (≈ 6.53 µM) | 2 (≈ 6.53 µM) | 1 (≈ 3.27 µM) | > 64 | 4 (≈ 13.1 µM) | 32 (≈ 104 µM) |  |  |  | > 64 | > 64 | > 64 | 2 (≈ 6.53 µM) | > 64 | Active | 60 |

— ChEMBL document CHEMBL4138161, “Discovery of simplified sampangine derivatives as novel fungal biofilm inhibitors” (Eur J Med Chem, 2018)
